# A1 apoptosis 2: A1 inhibitors via caspase activation, primary screen, cell-based, luminescence, HTS, two replicates; 24,000 tested, under 10 active; MEF A1-2A-BIM cells, caspase-Glo luminescence, 3 h; percent of clofoctol response, DMSO zero; caspase activation, % (concentration not given with the values); AID 2465, 2010; in the data active means caspase activation above about 5.9%
#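 Material: mouse embryonic fibroblasts co-expressing A1 and BIM (A1-2A-BIM), primed for A1 dependence / Quantity: 2500 cells/well / Buffer or medium: RPMI-1640 growth medium with 10% FBS / Doses: 50 nL compound per well, pinned / Schedule: 3 h compound exposure at 37 °C / Signal: Caspase-Glo luminescence (DEVD substrate) / Measure: Caspase-3/7 activation, seen as rise in luminescence signal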
# T cruzi intra: inhibitors of intracellular Trypanosoma cruzi, primary screen, cell-based, plate reader, single point, set 2; intracellular Trypanosoma cruzi in host cells; activity score (inhibition), % at 5.01 µM; 22,000 tested, 4.9% active; in the data active means activity score above about 55%;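 further: parasites and compound incubated about four days before reading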
# INS-1E rescue: protection of INS-1E cells from cytokine death, primary screen, ATP luminescence, single point | INS-1E cytokine-induced death, 48 h; normalised: neutral wells 0, positive control 100 | protection from cytokine-induced ATP loss, % at 10 µM | 20,000 tested, 0.1% active;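 active means mean replicate protection from cytokine-induced ATP loss at least 50% and at least 75% of replicates each reaching 50%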
#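 Assay system: INS-1E rat cells / Quantity: 8000 cells per well / Medium: RPMI without phenol red, 5% FBS / Probe or stimulus: three-cytokine cocktail (IFN-γ, TNF-α, IL-1β) / Dosing: one compound concentration, pin transfer / Timing: 48 h co-treatment, 10 min post-lysis read / Technique: CellTiter-Glo luminescence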
# A number is an active result; n = inactive; u = inconclusive; x = not tested or not shown. Shown is part of a subset that was picked to be rich in hits.
SMILES,A1 apoptosis 2,T cruzi intra,INS-1E rescue
C[C@@H]1CN([C@H](C)CO)C(=O)Cc2cc(NS(=O)(=O)c3ccc(Cl)cc3)ccc2O[C@H]1CN(C)Cc1ccc(C(=O)Nc2ccccc2N)cc1,x,69.0,n
Cc1noc(C)c1S(=O)(=O)Nc1ccc2c(c1)C(=O)N([C@H](C)CO)C[C@H](C)[C@H](CN(C)CC1CCCCC1)OCCCC[C@@H](C)O2,n,n,n
C[C@H](CO)N1C[C@H](C)[C@H](CN(C)C(=O)Nc2ccccc2)Oc2c(NC(=O)Nc3cccc4ccccc34)cccc2C1=O,n,63,n
C[C@H]1CN([C@@H](C)CO)C(=O)Cc2cc(NS(=O)(=O)c3ccc(F)cc3)ccc2O[C@@H]1CN(C)Cc1ccc(Cl)c(Cl)c1,x,u,n
COc1ccc(S(=O)(=O)N(C)C[C@H]2OCCCC[C@@H](C)Oc3ccc(NC(=O)NC(C)C)cc3C(=O)N([C@@H](C)CO)C[C@H]2C)cc1,n,x,x
C[C@@H]1CN([C@H](C)CO)C(=O)c2cc(N(C)C)ccc2O[C@H]1CN(C)S(=O)(=O)c1cn(C)cn1,n,n,n
C[C@@H]1CN([C@@H](C)CO)C(=O)c2cccc(NC(=O)Nc3cccc4ccccc34)c2O[C@H]1CN(C)C(=O)Nc1ccccc1,n,n,n
C[C@@H]1CN([C@@H](C)CO)C(=O)c2cc(NS(=O)(=O)c3ccc(Cl)cc3)ccc2O[C@H]1CN(C)C(=O)Nc1ccc2c(c1)OCO2,n,n,n
C[C@@H]1CCCCO[C@@H](CN(C)Cc2ccc(C(=O)O)cc2)[C@@H](C)CN([C@@H](C)CO)C(=O)c2cc(NS(=O)(=O)c3cccs3)ccc2O1,n,x,x
C[C@H]1CCCCO[C@@H](CN(C)C)[C@@H](C)CN([C@@H](C)CO)C(=O)c2cc(NC(=O)Nc3ccccc3)ccc2O1,n,x,x
C[C@@H]1CCCCO[C@H](CN(C)C(=O)Nc2ccc(F)cc2)[C@@H](C)CN([C@H](C)CO)C(=O)c2cc(NC(=O)Nc3ccc(F)cc3)ccc2O1,n,59,n
C[C@H]1CN([C@@H](C)CO)C(=O)Cc2cc(NS(=O)(=O)c3cccs3)ccc2O[C@@H]1CN(C)S(=O)(=O)c1ccccc1,n,n,n
C[C@@H]1CCCCO[C@H](CN(C)C(=O)Nc2ccccc2)[C@H](C)CN([C@@H](C)CO)C(=O)c2cc(NC(=O)Cc3ccccc3)ccc2O1,n,x,x
C[C@H](CO)N1C[C@H](C)[C@H](CN(C)C(=O)Nc2cccc3ccccc23)Oc2ccc(NC(=O)CCN3CCOCC3)cc2C1=O,n,n,n
C[C@@H]1CN([C@H](C)CO)C(=O)Cc2cc(NS(=O)(=O)c3cccs3)ccc2O[C@@H]1CN(C)S(=O)(=O)c1ccc(Cl)cc1,n,71.5,n
C[C@@H]1CN([C@H](C)CO)C(=O)c2cccc(NS(=O)(=O)c3ccc(F)cc3)c2O[C@H]1CN(C)Cc1ccc(C(=O)O)cc1,n,n,n
C[C@H]1CN([C@@H](C)CO)C(=O)Cc2cc(NC(=O)Nc3ccc(C(F)(F)F)cc3)ccc2O[C@@H]1CN(C)Cc1ccc(C(=O)O)cc1,x,n,n
C[C@H](CO)N1C[C@H](C)[C@H](CN(C)Cc2ccncc2)Oc2c(NC(=O)c3nc4ccccc4s3)cccc2C1=O,x,n,n
C[C@H]1CN([C@@H](C)CO)C(=O)c2cc(NS(=O)(=O)c3ccc(F)cc3)ccc2O[C@@H]1CN(C)Cc1ccc(Cl)c(Cl)c1,x,70,n
COc1ccc(S(=O)(=O)Nc2ccc3c(c2)CC(=O)N([C@H](C)CO)C[C@@H](C)[C@@H](CN(C)C(=O)Nc2ccc4c(c2)OCO4)O3)cc1,n,n,n
C[C@H](CO)N1C[C@H](C)[C@@H](CN(C)C(=O)Nc2ccc(C(F)(F)F)cc2)Oc2ccc(NC(=O)CCN3CCOCC3)cc2C1=O,n,n,n
C[C@@H]1CN([C@@H](C)CO)C(=O)c2cc(NC(=O)Nc3ccccc3)ccc2O[C@@H](C)CCCCO[C@@H]1CN(C)C(=O)NC1CCCCC1,n,x,x
C[C@@H]1CN([C@@H](C)CO)C(=O)c2cccc(NC(=O)c3ccncc3)c2O[C@H]1CN(C)Cc1ccccc1,x,79,n
C[C@@H]1CCCCO[C@@H](CN(C)Cc2ccccc2)[C@H](C)CN([C@@H](C)CO)C(=O)c2cc(NC(=O)Nc3cccc4ccccc34)ccc2O1,n,x,x
C[C@H](CO)N1C[C@H](C)[C@H](CN(C)Cc2ccccc2)Oc2c(NC(=O)c3ccncc3)cccc2C1=O,n,81,n
SMILES,A1 apoptosis 2,T cruzi intra,INS-1E rescue
C[C@H]1CN([C@@H](C)CO)C(=O)Cc2cc(NC(=O)Nc3ccccc3)ccc2O[C@H]1CN(C)Cc1ccc(-c2ccccc2)cc1,n,n,n
C[C@@H]1CN([C@@H](C)CO)C(=O)Cc2cc(NC(=O)C3CC3)ccc2O[C@@H]1CN(C)Cc1ccc(C(F)(F)F)cc1,n,n,n
C[C@@H]1CCCCO[C@@H](CN(C)CC2CCCCC2)[C@@H](C)CN([C@H](C)CO)C(=O)c2cc(NC(=O)Nc3ccc(F)cc3)ccc2O1,x,71,n
COC1(C)CN(Cc2ccccc2Br)[C@H](/C=C/c2ccccc2)[C@H](Cc2ccccc2)O1 (stereo partly drawn),n,x,x
C[C@@H]1CN([C@H](C)CO)C(=O)c2cccc(NC(=O)Nc3ccc(F)cc3)c2O[C@@H]1CN(C)Cc1ccc2c(c1)OCO2,n,n,n
C[C@H](CO)N1C[C@H](C)[C@H](CN(C)Cc2ccc(Oc3ccccc3)cc2)Oc2c(NC(=O)c3ccncc3)cccc2C1=O,n,60,n
C[C@@H]1CCCCO[C@@H](CN(C)Cc2ccc(C(=O)Nc3ccccc3N)cc2)[C@@H](C)CN([C@H](C)CO)C(=O)c2cc(NS(=O)(=O)c3ccc(Cl)cc3)ccc2O1,n,78,n
C[C@@H]1CN([C@H](C)CO)C(=O)Cc2cc(NS(=O)(=O)c3ccc(F)cc3)ccc2O[C@@H]1CN(C)Cc1ccc(Cl)c(Cl)c1,x,63,n
C[C@@H]1CN([C@@H](C)CO)C(=O)Cc2cc(NC(=O)Nc3ccccc3)ccc2O[C@@H]1CN(C)Cc1ccc(C(F)(F)F)cc1,n,u,n
C[C@@H]1CCCCO[C@@H](CN(C)S(=O)(=O)c2ccc(F)cc2)[C@@H](C)CN([C@@H](C)CO)C(=O)c2cc(NC(=O)C3CCCCC3)ccc2O1,n,x,x
C[C@H](CO)N1C[C@H](C)[C@@H](CN(C)Cc2ccncc2)Oc2c(NC(=O)c3nc4ccccc4s3)cccc2C1=O,n,n,n
C[C@@H]1CN([C@H](C)CO)C(=O)Cc2cc(NC(=O)Nc3ccccc3)ccc2O[C@@H]1CN(C)Cc1ccc(Cl)c(Cl)c1,x,n,n
C[C@H]1CN([C@@H](C)CO)C(=O)Cc2cc(NC(=O)Nc3ccc(C(F)(F)F)cc3)ccc2O[C@@H]1CN(C)S(=O)(=O)c1ccccc1,n,n,n
C[C@@H]1CN([C@@H](C)CO)C(=O)Cc2cc(NC(=O)Nc3cccc4ccccc34)ccc2O[C@@H]1CN(C)Cc1ccc(C(F)(F)F)cc1,n,91,n
C[C@H]1CN([C@@H](C)CO)C(=O)c2cccc(NC(=O)Nc3ccc(F)cc3)c2O[C@H]1CN(C)Cc1ccc(Cl)c(Cl)c1,x,n,n

# Source: PubChem BioAssay
